From ChEMBL document CHEMBL1155564, “New antimicrobial flavanones from Physena madagascariensis” (2000)

Assays:
Format in all cases: functional
Conditions in all cases: read-out: MEC
Staphylococcus aureus = assay: Antimicrobial activity against Staphylococcus aureus after 16 hrs by microtiter plate assay
How it was run: (§1)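 Broth microdilution in YPAD medium (1% yeast extract, 2% peptone, 2% dextrose, 40 μg/mL adenine). Wells were scored visually after 16 h. Clear wells were plated on YPAD agar for 16 h at room temperature; regrowth meant bacteriostatic, none meant bactericidal.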

[1] = tested on: Staphylococcus epidermidis; assay: Antimicrobial activity against Staphylococcus epidermidis after 16 hrs by microtiter plate assay; how it was run: as §1
Salmonella enterica = assay: Antimicrobial activity against Salmonella enterica after 16 hrs by microtiter plate assay; how it was run: as §1
Shigella sonnei = assay: Antimicrobial activity against Shigella sonnei after 16 hrs by microtiter plate assay by microtiter plate assay; how it was run: as §1
Escherichia coli = assay: Antimicrobial activity against Escherichia coli after 16 hrs by microtiter plate assay; how it was run: as §1
Klebsiella aerogenes = assay: Antimicrobial activity against Enterobacter aerogenes after 16 hrs by microtiter plate assay; how it was run: as §1
Listeria monocytogenes = assay: Antimicrobial activity against Listeria monocytogenes after 16 hrs by microtiter plate assay; how it was run: as §1
Enterococcus = assay: Antimicrobial activity against Enterococcus after 16 hrs by microtiter plate assay; how it was run: as §1

Molecule `C=C(C)CC[C@H](Cc1c(O)cc(O)c2c1O[C@H](c1ccc(O)cc1)CC2=O)C(=C)C` [REMANGIFLAVANONE A] has a minimal effective concentration (Staphylococcus aureus) of 3.75 µg/mL, a minimal effective concentration [1] of 1.8 µg/mL and a minimal effective concentration (Salmonella enterica) of 125 µg/mL. For the same molecule, the minimal effective concentration (Shigella sonnei) was 125 µg/mL, the minimal effective concentration (Escherichia coli) was 125 µg/mL and the minimal effective concentration (Klebsiella aerogenes) was 125 µg/mL. It also gave a minimal effective concentration (Listeria monocytogenes) of 125 µg/mL and a minimal effective concentration (Enterococcus) of 7.5 µg/mL.

For `C=C(C)CC[C@H](Cc1c(O)cc(O)c2c1O[C@H](c1ccc(O)cc1O)CC2=O)C(=C)C` [REMANGIFLAVANONE B], the minimal effective concentration (Staphylococcus aureus) was 1.8 µg/mL, the minimal effective concentration [1] was 1.8 µg/mL and the minimal effective concentration (Salmonella enterica) was 125 µg/mL. It also gave a minimal effective concentration (Shigella sonnei) of 125 µg/mL, a minimal effective concentration (Escherichia coli) of 125 µg/mL and a minimal effective concentration (Klebsiella aerogenes) of 125 µg/mL. For the same molecule, the minimal effective concentration (Listeria monocytogenes) was 1.8 µg/mL and the minimal effective concentration (Enterococcus) was 7.5 µg/mL.
